In ChEMBL document CHEMBL4321862, “Application of Bivalent Bioisostere Concept on Design and Discovery of Potent Opioid Receptor Modulators” (J Med Chem, 2019):
pEC50, pKi: −log10 of the molar value. Calls of active or inactive are those of the source.

Legend:
[1] = molecular target: Mu-type opioid receptor (Mus musculus) (UniProt P42866); test: Agonist activity at recombinant mouse mu opioid receptor expressed in CHO cell membrane assessed as [35]-GTPgammaS binding incubated for […] by scintillation counting method relative to DAMGO
Mu-type opioid receptor [2] = molecular target: T1, Mu-type opioid receptor (Mus musculus, UniProt P42866); test: Agonist activity at recombinant mouse mu opioid receptor expressed in CHO cell membrane assessed as [35]-GTPgammaS binding incubated for […] by scintillation counting method
[3] = molecular target: Delta-type opioid receptor (Homo sapiens, UniProt P41143); test: Displacement of [3H]-[…] from human delta opioid receptor expressed in CHO cells incubated for […] by competitive radioligand binding assay; format: cell-based
[4] = Selectivity index, ratio of Ki for mouse kappa opioid receptor expressed in CHO cells to Ki for mouse mu opioid receptor expressed in CHO cells
[5] = Selectivity index, ratio of Ki for human delta opioid receptor expressed in CHO cells to Ki for mouse mu opioid receptor expressed in CHO cells
Mu-type opioid receptor [6] = molecular target: T1, Mu-type opioid receptor; test: Displacement of [3H]-Naloxone from mouse mu opioid receptor expressed in CHO cells incubated for […] by competitive radioligand binding assay; format: cell-based
[7] = molecular target: Kappa-type opioid receptor (Mus musculus, UniProt P33534); test: Displacement of [3H]-[…] from mouse kappa opioid receptor expressed in CHO cells incubated for […] by competitive radioligand binding assay; format: cell-based
Mus musculus [8] = test: Inhibition of morphine-induced antinociceptive activity in subcutaneously dosed Swiss Webster mouse assessed as decrease in latency to tail withdrawal administered 5 mins before morphine stimulation observed for 20 mins by warm water tail withdrawal assay; format: functional
Procedure, shortened: (§1)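 Male Swiss Webster mice, n ≥ 5, baseline latency 2–4 s. Test compound given s.c. 5 min before morphine 10 mg/kg. Tail immersion at 56 ± 0.1 °C 20 min after morphine, 10 s cutoff, %MPE per mouse.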

Mus musculus [9] = test: Inhibition of morphine-induced antinociceptive activity in Swiss Webster mouse assessed as decrease in latency to tail withdrawal at 10 mg/kg, sc administered 5 mins before morphine stimulation observed for 20 mins by warm water tail withdrawal assay; format: functional, organism-based; procedure, shortened: as §1
Mus musculus [10] = test: Antinociceptive activity in Swiss Webster mouse assessed as increase in latency to tail withdrawal at 10 mg/kg, sc observed for 20 mins by warm water tail withdrawal assay; format: functional, organism-based
Procedure, shortened: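 Male Swiss Webster mice, 25–30 g, n = 5 per group, baseline tail latency 2–4 s accepted. Compound given s.c. in saline or water. Tail immersed in 56 ± 0.1 °C water 20 min post-dose, 10 s cutoff. %MPE = [(test − control)/(10 − control)] × 100. Saline and morphine as controls.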

[11] = molecular target: Mu-type opioid receptor (Mus musculus) (UniProt P42866); test: Agonist activity at mouse mu opioid receptor expressed in CHO cells assessed as inhibition of forskolin-induced cAMP formation incubated for 8 min followed by forskolin stimulation by ELISA; format: functional, cell-based
Procedure, shortened: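 mMOR-CHO cells grown to confluency, pre-incubated 30 min at 37°C with 1 mM IBMX, 200 μM Ro 20-1724, bovine serum albumin and 20 mM HEPES (pH 7.2-7.5). Ligand then added with 10 μM forskolin for 8 min at 37°C. Media removed, cells rinsed with PBS, cAMP measured by ELISA. DMEM/F12 used as solvent throughout.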

Mus musculus [12] = test: Inhibition of opioid-withdrawal symptom in morphine-pelleted Swiss Webster mouse assessed as reduction in paw tremors at 1 mg/kg, sc observed after 20 mins; format: functional, organism-based
Procedure, shortened: (§2)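 Male Swiss Webster mice, n = 5, implanted with 75 mg morphine pellet at base of neck. After 72 h, 30 min habituation in observation chamber, then test compound s.c. Wet-dog shakes, escape jumps and paw tremors counted over 20 min.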

Mus musculus [13] = test: Inhibition of opioid-withdrawal symptom in morphine-pelleted Swiss Webster mouse assessed as reduction in wet dog shakes at 1 mg/kg, sc observed after 20 mins; format: functional, organism-based; procedure, shortened: as §2
Mus musculus [14] = test: Inhibition of opioid-withdrawal symptom in morphine-pelleted Swiss Webster mouse assessed as reduction in escape jumps at 1 mg/kg, sc observed after 20 mins; format: functional, organism-based; procedure, shortened: as §2

## Cl.O=C(N[C@H]1CC[C@@]2(O)[C@H]3Cc4ccc(O)c5c4[C@@]2(CCN3CC2CC2)[C@H]1O5)c1csc2ccccc12
[1]
  Emax: 14.3%
Mu-type opioid receptor [2]
  pEC50: 8.73
[3]
  pKi: 8.04
[4]
  Ratio Ki: 11.9
[5]
  Ratio Ki: 45.4
Mu-type opioid receptor [6]
  pKi: 9.70
[7]
  pKi: 8.62

## Cl.O=C(N[C@H]1CC[C@@]2(O)[C@H]3Cc4ccc(O)c5c4[C@@]2(CCN3CC2CC2)[C@H]1O5)c1cc2ccccc2o1
[1]
  Emax: 34%
Mu-type opioid receptor [2]
  pEC50: 8.26
Mus musculus [8]
  AD50: 3.21 mg/kg
Mus musculus [9]
  inhibition: Active
[3]
  pKi: 7.44
[4]
  Ratio Ki: 3.8
[5]
  Ratio Ki: 81.6
Mu-type opioid receptor [6]
  pKi: 9.36
[7]
  pKi: 8.78

## Cl.O=C(N[C@@H]1CC[C@@]2(O)[C@H]3Cc4ccc(O)c5c4[C@@]2(CCN3CC2CC2)[C@H]1O5)c1cccc2ccsc12
Mu-type opioid receptor [2]
  pEC50: 8.53
[3]
  pKi: 7.41
[4]
  Ratio Ki: 8.5
[5]
  Ratio Ki: 204.9
Mu-type opioid receptor [6]
  pKi: 9.72
[7]
  pKi: 8.79

## Cl.O=C(N[C@@H]1CC[C@@]2(O)[C@H]3Cc4ccc(O)c5c4[C@@]2(CCN3CC2CC2)[C@H]1O5)c1coc2ccccc12
[1]
  Emax: 43.2%
Mu-type opioid receptor [2]
  pEC50: 9.33
[3]
  pKi: 7.99
[4]
  Ratio Ki: 2.3
[5]
  Ratio Ki: 79.2
Mu-type opioid receptor [6]
  pKi: 9.89
[7]
  pKi: 9.52

## Cl.O=C(N[C@@H]1CC[C@@]2(O)[C@H]3Cc4ccc(O)c5c4[C@@]2(CCN3CC2CC2)[C@H]1O5)c1ccc2sccc2c1
[1]
  Emax: 75.4%
Mu-type opioid receptor [2]
  pEC50: 9.72
[3]
  pKi: 8.87
[4]
  Ratio Ki: 1.5
Mus musculus [10]
  Activity: Active
[5]
  Ratio Ki: 9.7
Mu-type opioid receptor [6]
  pKi: 9.85
[7]
  pKi: 9.68

## Cl.O=C(N[C@H]1CC[C@@]2(O)[C@H]3Cc4ccc(O)c5c4[C@@]2(CCN3CC2CC2)[C@H]1O5)c1cc2ccccc2s1
[1]
  Emax: 22.9%
Mu-type opioid receptor [2]
  pEC50: 8.40
[3]
  pKi: 7.84
[4]
  Ratio Ki: 4.5
[5]
  Ratio Ki: 53
Mu-type opioid receptor [6]
  pKi: 9.57
[7]
  pKi: 8.92

## Cl.O=C(N[C@H]1CC[C@@]2(O)[C@H]3Cc4ccc(O)c5c4[C@@]2(CCN3CC2CC2)[C@H]1O5)c1ccc2ccsc2c1
[1]
  Emax: 18.1%
Mu-type opioid receptor [2]
  pEC50: 8.52
[3]
  pKi: 7.65
[4]
  Ratio Ki: 13.3
[5]
  Ratio Ki: 79.6
Mu-type opioid receptor [6]
  pKi: 9.55
[7]
  pKi: 8.43

## C[C@@H](NC(=O)[C@@H](N)Cc1ccc(O)cc1)C(=O)NCC(=O)N(C)[C@@H](Cc1ccccc1)C(=O)NCCO
[11]
  Emax: 82.4%

## Cl.O=C(N[C@@H]1CC[C@@]2(O)[C@H]3Cc4ccc(O)c5c4[C@@]2(CCN3CC2CC2)[C@H]1O5)c1cccc2sccc12
[1]
  Emax: 23.1%
Mu-type opioid receptor [2]
  pEC50: 9.49
[3]
  pKi: 7.62
[4]
  Ratio Ki: 4.7
[5]
  Ratio Ki: 150.3
Mu-type opioid receptor [6]
  pKi: 9.80
[7]
  pKi: 9.12

## C=CCN1CC[C@]23c4c5ccc(O)c4O[C@H]2C(=O)CC[C@@]3(O)[C@H]1C5
Mus musculus [12]
  inhibition: Active
Mus musculus [13]
  inhibition: Active
Mus musculus [14]
  inhibition: Active

## O=C(N[C@H]1CC[C@@]2(O)[C@H]3Cc4ccc(O)c5c4[C@@]2(CCN3CC2CC2)[C@H]1O5)c1cccc2ccoc12
[1]
  Emax: 12.9%
[7]
  pKi: 8.29

## Cl.O=C(N[C@@H]1CC[C@@]2(O)[C@H]3Cc4ccc(O)c5c4[C@@]2(CCN3CC2CC2)[C@H]1O5)c1cc2ccccc2o1
[1]
  Emax: 64.5%
Mu-type opioid receptor [2]
  pEC50: 9.41
[3]
  pKi: 8.71
[4]
  Ratio Ki: 1.4
Mus musculus [10]
  Activity: Active
[5]
  Ratio Ki: 12.1
Mu-type opioid receptor [6]
  pKi: 9.80
[7]
  pKi: 9.64

## Cl.O=C(N[C@H]1CC[C@@]2(O)[C@H]3Cc4ccc(O)c5c4[C@@]2(CCN3CC2CC2)[C@H]1O5)c1ccc2sccc2c1
[1]
  Emax: 18.9%
Mu-type opioid receptor [2]
  pEC50: 8.61
[3]
  pKi: 7.93
[4]
  Ratio Ki: 5.6
[5]
  Ratio Ki: 30.4
Mu-type opioid receptor [6]
  pKi: 9.41
[7]
  pKi: 8.66

## Cl.O=C(N[C@H]1CC[C@@]2(O)[C@H]3Cc4ccc(O)c5c4[C@@]2(CCN3CC2CC2)[C@H]1O5)c1coc2ccccc12
[1]
  Emax: 18.7%
Mu-type opioid receptor [2]
  pEC50: 8.80
Mus musculus [8]
  AD50: 2.51 mg/kg
Mus musculus [9]
  inhibition: Active
[3]
  pKi: 7.77
[4]
  Ratio Ki: 12.5
[5]
  Ratio Ki: 62.3
Mu-type opioid receptor [6]
  pKi: 9.57
[7]
  pKi: 8.47

## Cl.O=C(N[C@@H]1CC[C@@]2(O)[C@H]3Cc4ccc(O)c5c4[C@@]2(CCN3CC2CC2)[C@H]1O5)c1cc2ccccc2s1
[1]
  Emax: 59%
Mu-type opioid receptor [2]
  pEC50: 9.62
[3]
  pKi: 8.86
[4]
  Ratio Ki: 1.4
Mus musculus [10]
  Activity: Active
[5]
  Ratio Ki: 9.9
Mu-type opioid receptor [6]
  pKi: 9.85
[7]
  pKi: 9.70

## Cl.O=C(N[C@H]1CC[C@@]2(O)[C@H]3Cc4ccc(O)c5c4[C@@]2(CCN3CC2CC2)[C@H]1O5)c1ccc2occc2c1
[1]
  Emax: 17.7%
Mu-type opioid receptor [2]
  pEC50: 8.43
Mus musculus [8]
  AD50: 2.03 mg/kg
Mus musculus [9]
  inhibition: Active
[3]
  pKi: 7.54
[4]
  Ratio Ki: 12.1
[5]
  Ratio Ki: 82.9
Mu-type opioid receptor [6]
  pKi: 9.46
[7]
  pKi: 8.37

## Cl.O=C(N[C@@H]1CC[C@@]2(O)[C@H]3Cc4ccc(O)c5c4[C@@]2(CCN3CC2CC2)[C@H]1O5)c1csc2ccccc12
[1]
  Emax: 29.9%
Mu-type opioid receptor [2]
  pEC50: 9.43
[3]
  pKi: 7.73
[4]
  Ratio Ki: 3.4
[5]
  Ratio Ki: 133.21
Mu-type opioid receptor [6]
  pKi: 9.85
[7]
  pKi: 9.32

## Cl.O=C(N[C@H]1CC[C@@]2(O)[C@H]3Cc4ccc(O)c5c4[C@@]2(CCN3CC2CC2)[C@H]1O5)c1cccc2sccc12
[1]
  Emax: 16.1%
Mu-type opioid receptor [2]
  pEC50: 8.98
[3]
  pKi: 8.16
[4]
  Ratio Ki: 9
[5]
  Ratio Ki: 26.3
Mu-type opioid receptor [6]
  pKi: 9.59
[7]
  pKi: 8.63

## Cl.O=C(N[C@@H]1CC[C@@]2(O)[C@H]3Cc4ccc(O)c5c4[C@@]2(CCN3CC2CC2)[C@H]1O5)c1ccc2occc2c1
[1]
  Emax: 52.2%
Mu-type opioid receptor [2]
  pEC50: 9.39
[3]
  pKi: 8.27
[4]
  Ratio Ki: 1.4
Mus musculus [10]
  Activity: Active
[5]
  Ratio Ki: 35.4
Mu-type opioid receptor [6]
  pKi: 9.82
[7]
  pKi: 9.68

## Cl.O=C(N[C@H]1CC[C@@]2(O)[C@H]3Cc4ccc(O)c5c4[C@@]2(CCN3CC2CC2)[C@H]1O5)c1ccc2ccoc2c1
[1]
  Emax: 30.5%
Mu-type opioid receptor [2]
  pEC50: 8.65
[3]
  pKi: 7.51
[4]
  Ratio Ki: 5.7
[5]
  Ratio Ki: 105.8
Mu-type opioid receptor [6]
  pKi: 9.54
[7]
  pKi: 8.78

## Cl.O=C(N[C@@H]1CC[C@@]2(O)[C@H]3Cc4ccc(O)c5c4[C@@]2(CCN3CC2CC2)[C@H]1O5)c1ccc2ccsc2c1
[1]
  Emax: 58.7%
Mu-type opioid receptor [2]
  pEC50: 9.68
[3]
  pKi: 8.69
[4]
  Ratio Ki: 1.3
Mus musculus [10]
  Activity: Active
[5]
  Ratio Ki: 13.6
Mu-type opioid receptor [6]
  pKi: 9.82
[7]
  pKi: 9.70

## Cl.O=C(N[C@@H]1CC[C@@]2(O)[C@H]3Cc4ccc(O)c5c4[C@@]2(CCN3CC2CC2)[C@H]1O5)c1cccc2occc12
[1]
  Emax: 23.6%
Mu-type opioid receptor [2]
  pEC50: 9.23
Mus musculus [8]
  AD50: 2.79 mg/kg
Mus musculus [9]
  inhibition: Active
[3]
  pKi: 7.15
[4]
  Ratio Ki: 4.7
[5]
  Ratio Ki: 415
Mu-type opioid receptor [6]
  pKi: 9.77
[7]
  pKi: 9.10

## Cl.O=C(N[C@@H]1CC[C@@]2(O)[C@H]3Cc4ccc(O)c5c4[C@@]2(CCN3CC2CC2)[C@H]1O5)c1ccc2ccoc2c1
[1]
  Emax: 21.1%
Mu-type opioid receptor [2]
  pEC50: 9.23
[3]
  pKi: 7.91
[4]
  Ratio Ki: 1.7
Mus musculus [10]
  Activity: Active
[5]
  Ratio Ki: 68.1
Mu-type opioid receptor [6]
  pKi: 9.74
[7]
  pKi: 9.52
